Results: article PMC7586407 (Journal of Medicinal Chemistry, 2020)

Experiments:
A549 cells [1] = assay: Colony formation; assay type: cell-based; settings: 10 days
Outline: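 A549 cells seeded at 100 cells/well in RPMI with 10% FBS and 100 U/mL penicillin/streptomycin, then incubated overnight. Exposed to test compound for 10 days; final DMSO 0.2%, with 0.2% DMSO as vehicle control. Fixed with 4% paraformaldehyde (20 min), stained with 0.5% crystal violet (20 min), photographed and image-analysed. A colony is an aggregate of >50 cells.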

MIF [2] = molecular target: T1, MIF (Homo sapiens, UniProt P14174); assay: MIF tautomerase activity assay with 4-HPP as substrate; settings: for LE (ligand efficiency): LE = 1.4(−log IC50)/N; for LLE (lipophilic ligand efficiency): LLE = pIC50 – C log P
T1 sequence (P14174 2-115 limits assumed): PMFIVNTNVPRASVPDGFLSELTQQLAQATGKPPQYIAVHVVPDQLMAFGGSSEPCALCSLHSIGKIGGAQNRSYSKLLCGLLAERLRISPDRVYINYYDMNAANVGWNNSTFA

MIF–sCD74 interaction = molecular target: T2, MIF–sCD74 interaction (Homo sapiens, UniProt P14174); assay: ELISA of MBP–sCD74 binding to coated MIF; settings: at concentrations up to 50 μM
T2 sequence (P14174 2-115 limits assumed): T1 sequence (P14174 2-115 limits assumed)
Outline: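 Recombinant C-terminal His-tagged human MIF (E. coli-expressed, Ni-purified) coated at 250 nM overnight at 4 °C, then blocked with 2% BSA and washed. His/MBP-purified MBP–sCD74 (500 nM) was premixed with test compound (1–100 μM, added in DMSO) for 10 min at RT, then applied to wells for 30 min at RT. Controls: DMSO vehicle and no-sCD74. Detection used rabbit anti-CD74 (1:1000) then goat anti-rabbit HRP (1:1000), each 30 min at RT.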

MIF [3] = molecular target: T1, MIF; assay: FID assay with 6d as fluorescent indicator; assay type: binding
A549 cells [4] = assay: MTS cell viability assay; assay type: cell-based; settings: concentrations below 20 μM, 24 h of treatment
[5] = Fluorescence quantum yield and fluorescence lifetime; assay type: physicochemical; settings: relative to 4-MU, excitation 330 nm
[6] = molecular target: bovine serum albumin (BSA) (Bos taurus, UniProt P02769); assay: Fluorescence quenching control with BSA; assay type: binding; settings: 800 nM BSA, 50 nM fluorophore
Sequence of bovine serum albumin (BSA) (P02769 25-607): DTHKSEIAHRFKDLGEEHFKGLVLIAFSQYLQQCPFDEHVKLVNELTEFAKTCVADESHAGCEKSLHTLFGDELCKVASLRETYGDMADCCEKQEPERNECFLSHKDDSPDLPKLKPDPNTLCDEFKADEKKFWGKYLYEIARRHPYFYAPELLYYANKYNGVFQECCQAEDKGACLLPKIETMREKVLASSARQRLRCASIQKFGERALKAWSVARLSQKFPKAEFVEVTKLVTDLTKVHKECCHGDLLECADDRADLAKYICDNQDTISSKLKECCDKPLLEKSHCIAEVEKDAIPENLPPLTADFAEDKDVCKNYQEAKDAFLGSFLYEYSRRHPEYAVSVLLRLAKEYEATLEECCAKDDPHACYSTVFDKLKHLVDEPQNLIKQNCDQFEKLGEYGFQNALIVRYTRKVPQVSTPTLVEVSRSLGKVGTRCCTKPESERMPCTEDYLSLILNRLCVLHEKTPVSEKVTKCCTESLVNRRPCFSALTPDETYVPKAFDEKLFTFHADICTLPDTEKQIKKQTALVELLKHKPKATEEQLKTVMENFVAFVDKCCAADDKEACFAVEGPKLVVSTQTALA

[7] = test system: MIF-induced ERK phosphorylation in A549 cells; assay: MIF-induced ERK phosphorylation, Western blot; assay type: cell-based; settings: 10 μM, 150 ng/mL MIF
MIF [8] = molecular target: T1, MIF; assay: FID assay with 7 as fluorescent indicator; assay type: binding; settings: 7 50 nM, MIF 100 nM, PBS pH 7.4; calculated from EC50 by eq 1

Q: Which colony formation (A549 cells [1]; 10 μM) does the source give for O=C(NCc1cn(-c2ccc(O)c(F)c2)nn1)c1cc2cc(Cl)ccc2[nH]1 [Compound 13, 5-chloro-N-((1-(3-fluoro-4-hydroxyphenyl)-1H-1,2,3-triazol-4-yl)methyl)-1H-indole-2-carboxamide, reference compound] here?
A: The colony formation was “inhibited colony formation”.

Q: What about the “LE (ligand efficiency)” value (MIF [2]) of the same compound?
A: The value was 0.30.

Q: What about the “LLE (lipophilic ligand efficiency)” value (MIF [2]) of the same compound?
A: The value was 2.05.

Q: Which “inhibition of MIF–sCD74 binding” value (MIF–sCD74 interaction) does the source give for COc1ccc(N2Cc3ccc(O)cc3OC2=O)cc1OC [Compound 8, 3-(3,4-Dimethoxyphenyl)-7-hydroxy-3,4-dihydro-2H-benzo[e][1,3]oxazin-2-one, reference compound] here?
A: The value was “did not demonstrate inhibition”.

Q: And the EC50 (MIF [3])?
A: The EC50 was 386 ± 44 nM.

Q: What about the “LE (ligand efficiency)” value (MIF [2]) of the same compound?
A: The value was 0.43.

Q: What about the “LLE (lipophilic ligand efficiency)” value (MIF [2]) of the same compound?
A: Its value is 4.85.

Q: For O=C(O)c1ccc(-c2ccc(-c3cc4ccc(O)cc4oc3=O)cc2)cc1 [Compound 7, 4′-(7-Hydroxy-2-oxo-2H-chromen-3-yl)-[1,1′-biphenyl]-4-carboxylic Acid], which colony formation (A549 cells [1]; 2.5 μM) is on record?
A: The colony formation was “significantly lower numbers of colonies”.

Q: And the colony formation (A549 cells [1]; 10 μM)?
A: The colony formation was “significantly lower numbers of colonies”.

Q: What about the cell viability (A549 cells [4]) of the same compound?
A: Its cell viability is “did not inhibit cell viability”.

Q: What about the IC50 (MIF [2]) of the same compound?
A: The IC50 was 71 ± 3 nM.

Q: And the “LE (ligand efficiency)” value (MIF [2])?
A: Its value is 0.37.

Q: And the “LLE (lipophilic ligand efficiency)” value (MIF [2])?
A: The value was 5.80.

Q: What about the “mode of inhibition (enzyme kinetics)” value (MIF [2]; Lineweaver–Burk plot vs 4-HPP) of the same compound?
A: The value was “binds in competition with 4-HPP”.

Q: What about the “increased potency compared to precursor 6l” value (MIF [2]; vs 6l) of the same compound?
A: Its value is 10 fold.

Q: What about the fluorescence quantum yield [5] of the same compound?
A: The fluorescence quantum yield was 0.32.

Q: And the “fluorescence quenching by BSA” value [6]?
A: Its value is “no fluorescence quenching”.

Q: And the “MIF-induced ERK phosphorylation” value [7]?
A: Its value is “attenuated MIF-induced ERK phosphorylation”.

Q: With “4-(4-(isoquinolin-3-yl)-1H-1,2,3-triazol-1-yl)phenol [Compound 10, reference compound]” as the compound, how does the Ki (MIF [2]; 4-HPP conversion assay, Ki = IC50/(1 + 0.5/Km)) read?
A: The Ki was 440 ± 30 nM.

Q: What about the Kd (MIF [8]) of the same compound?
A: Its Kd is 470 ± 80 nM.

Q: With COC(=O)CC1CC(c2ccc(O)cc2)=NO1 (stereo not drawn) [ISO-1, methyl 2-(3-(4-hydroxyphenyl)-4,5-dihydroisoxazol-5-yl)acetate, reference compound] as the compound, how does the colony formation (A549 cells [1]; 100 μM) read?
A: The colony formation was “inhibited colony formation”.

Q: What about the “inhibition of MIF–sCD74 binding” value (MIF–sCD74 interaction) of the same compound?
A: Its value is “did not demonstrate inhibition”.

Q: For O=c1oc2cc(O)ccc2cc1-c1ccccc1 [Compound 6a, 7-Hydroxy-3-phenyl-2H-chromen-2-one], which “enhanced potency compared to inhibitor 2” value (MIF [2]; Ki ratio vs 2) is on record?
A: Its value is 10 fold.

Q: Which fluorescence quantum yield [5] does the source give for COc1ccc(-c2cc3ccc(O)cc3oc2=O)cc1 [Compound 6d, 7-Hydroxy-3-(4-methoxyphenyl)-2H-chromen-2-one] here?
A: The fluorescence quantum yield was 0.25.
